# How the values were obtained:
# Salmonella typhi [1] = experiment: (§1) Antibacterial activity against Salmonella typhi assessed per 100 uL of nutrient broth after 24 hrs by tube broth dilution method; type: functional, Salmonella enterica subsp. enterica serovar Typhi
# Procedure, shortened: (§2)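 Tube broth dilution in nutrient broth against sensitive Salmonella typhi: 0.1 mL culture (10^4-10^6 cells/mL) was added to tubes holding 1 mL of test sample at different concentrations plus 1 mL nutrient broth. Tubes were incubated 24 h at 37 °C, growth inhibition was observed, and MIC was recorded. Ampicillin was run the same way as the standard.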
# Shigella flexneri [2] = experiment: Antibacterial activity against Shigella flexneri at 100 ug/100 uL after 24 hrs by tube broth dilution method; type: functional
# Shigella flexneri [3] = experiment: Antibacterial activity against Shigella flexneri at 200 ug/100 uL after 24 hrs by tube broth dilution method; type: functional
# Salmonella typhi [4] = experiment: as §1; type: functional, Salmonella enterica subsp. enterica serovar Typhi; procedure, shortened: as §2; remark: listed apart in the source
# Pseudomonas aeruginosa [5] = experiment: Antibacterial activity against Pseudomonas aeruginosa at 100 ug/100 uL after 24 hrs by tube broth dilution method; type: functional
# Pseudomonas aeruginosa [6] = experiment: Antibacterial activity against Pseudomonas aeruginosa at 200 ug/100 uL after 24 hrs by tube broth dilution method; type: functional
# Pseudomonas aeruginosa [7] = experiment: Antibacterial activity against Pseudomonas aeruginosa assessed per 100 uL of nutrient broth after 24 hrs by tube broth dilution method; type: functional
# Procedure, shortened: (§3)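 Tube broth dilution in nutrient broth. Sensitive bacterial culture (0.1 mL of 10^4-10^6 cells/mL) added to tubes holding 1 mL test sample at different concentrations plus 1 mL nutrient broth. Incubated 24 h at 37 °C, then growth inhibition scored visually. Ampicillin run the same way as reference. Minimum inhibitory concentration taken from the dilution series.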
# Escherichia coli [8] = experiment: Antibacterial activity against Escherichia coli at 100 ug/100 uL after 24 hrs by tube broth dilution method; type: functional
# Escherichia coli [9] = experiment: Antibacterial activity against Escherichia coli at 200 ug/100 uL after 24 hrs by tube broth dilution method; type: functional
# Salmonella typhi [10] = experiment: Antibacterial activity against Salmonella typhi at 100 ug/100 uL after 24 hrs by tube broth dilution method; type: functional, Salmonella enterica subsp. enterica serovar Typhi; parameters: unit not given here
# Salmonella typhi [11] = experiment: Antibacterial activity against Salmonella typhi at 200 ug/100 uL after 24 hrs by tube broth dilution method; type: functional, Salmonella enterica subsp. enterica serovar Typhi; parameters: unit not given here
# Escherichia coli [12] = experiment: Antibacterial activity against Escherichia coli assessed per 100 uL of nutrient broth after 24 hrs by tube broth dilution method; type: functional; procedure, shortened: as §3
SMILES,MIC (Salmonella typhi [1]) [µg],inhibition zone (IZ) (Shigella flexneri [2]) [mm],inhibition zone (IZ) (Shigella flexneri [3]) [mm],MIC (Salmonella typhi [4]) [µg],inhibition zone (IZ) (Pseudomonas aeruginosa [5]) [mm],inhibition zone (IZ) (Pseudomonas aeruginosa [6]) [mm],MIC (Pseudomonas aeruginosa [7]) [µg],inhibition zone (IZ) (Escherichia coli [8]) [mm],inhibition zone (IZ) (Escherichia coli [9]) [mm],inhibition zone (IZ) (Salmonella typhi [10]),inhibition zone (IZ) (Salmonella typhi [11]),MIC (Escherichia coli [12]) [µg]
CC1(C)S[C@@H]2[C@H](NC(=O)[C@H](N)c3ccccc3)C(=O)N2[C@H]1C(=O)O [AMPICILLIN],30,11,11,30,11,11,40,11,12,,,
CC(=O)O[C@@H]1C[C@@]2(C)[C@@H]3C[C@@H]4OC[C@]5(C)[C@@H](NC(=O)c6ccccc6)CCC(=CC3=CC[C@]2(C)[C@H]1[C@H](C)N(C)C)[C@@H]45 [CYCLOBUXEINE F],100,7,7,100,6,8,10,,,7,8,
C=C1[C@@H](N(C)C(C)=O)CC[C@]23C[C@]24CC[C@]2(C)[C@@H]([C@H](C)NC)CC[C@@]2(C)[C@@H]4CC[C@@H]13 [CYCLOBUXAMIDINE],150,,,,,,,,6,6,6,200
CN[C@@H](C)[C@H]1[C@H](O)C[C@@]2(C)[C@@H]3CC[C@H]4C(C)(C)[C@@H](N(C)C)C=C[C@@]45C[C@@]35CC[C@]12C [BUXASAMARINE],100,,7,150,7,9,50,,,6,8,
